Assay results reported in the EternaBench riboswitch data.

Tested on: MS2 coat protein
Assay: apparent Kd, MS2 coat protein; higher = weaker binding; RNA-MaP array; FMN 200 µM where present
How it was run: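 In 100 mM Tris-HCl pH 7.5, 80 mM KCl, 4 mM MgCl2, BSA, DTT, yeast tRNA and Tween-20, SNAP-549-labelled MS2 coat protein was titrated from 0.7 or 1.5 nM, doubling to 3 µM, over designs transcribed by stalled E. coli RNA polymerase on Illumina sequencing-chip clusters. This was done first without ligand, then with ligand held constant. After green signal was normalised to red-channel RNA signal and control-cluster median Fmax, the apparent Kd was taken as the median of filtered per-cluster binding-curve fits.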

[1] = designed as: ON switch for flavin mononucleotide, no ligand
[2] = ligand present: flavin mononucleotide, designed as: ON switch for flavin mononucleotide
[3] = designed as: OFF switch for flavin mononucleotide, no ligand
[4] = ligand present: flavin mononucleotide, designed as: OFF switch for flavin mononucleotide

GGAAUAUUUACAGGAUAUGUUUUGUUAAGUCGAGCAGAAGGGUGGAUGUCUUACACGGUUUGUUACAUGAGGAUCACCCAUGUC
apparent Kd [1]: 264 nM | apparent Kd [2]: 260 nM

UUGUUACGAUUAGGAUAUUAUAGAUUGAAUAGUAUGAUUUACAUGAGGAUCACCCAUGUUACAUUUAAGAAGGAAUCGAAUUAU
apparent Kd [3]: 21.1 nM | apparent Kd [4]: 16.9 nM

GCGUUGUUGUAGAAGGUACAUGAAUACUUUUAAUACCUCAAGUAACAUGAGGAUCACCCAUGUAGUAAGGAUAUACAUGAACGC
apparent Kd [1]: 35.4 nM | apparent Kd [2]: 30.2 nM

UAAUUAAGUGUGAGGAUAUGCUGGUCCUUGGAUCAGCAGAAGGCACAUGAGGAUCACCCAUGUAAAUUAUUUAU
apparent Kd [3]: 103 nM | apparent Kd [4]: 437 nM

UGUCGGAGCAGAGGAUAUACAUGAGGAUCACCCAUGUAAUAGGAUGAAGCCUGGAAACAGGCAAUGUAGAAGGCUGCUCCGACA
apparent Kd [3]: 57.9 nM | apparent Kd [4]: 670 nM

UUAAAUCAUGUAGGAUAUGCAUGGCGAAGCUACGCAGAAGGACAUGAGGAUCACCCAUGUUAUAGCGUCCGAUAAAGGAUGCAA
apparent Kd [3]: 85.1 nM | apparent Kd [4]: 225 nM

UUGCCUCAGAACAUGAGGAUCACCCAUGUGCUGCGGGCAACGUAGGAUAUGAUGGUACGCUACCAUCAGAAGGAUGAUGGUACC
apparent Kd [1]: 5.51 nM | apparent Kd [2]: 4.99 nM

GGAAAUUAGCAAGGAUAUCGGCUUACUAUAACUUUAUGCCCUGGGACAUGAGGAUCACCCAUGUACGAGAAGGUGCUAACUACA
apparent Kd [3]: 23.6 nM | apparent Kd [4]: 36.9 nM

ACUGCAUAGUCAGGAUAUGCAAAAGCAGACUCAAAGAGUCUGAACAACACAUGAGGAUCACCCAUGUAGAAGGGACUGUGCAGU
apparent Kd [3]: 18.3 nM | apparent Kd [4]: 18 nM

GACGGGAAUGAGAAGGGUCACAUGAGGAUCACCCAUGUGCUCUUCGCCGUGACAGGAUAUCAUUGCCGCCAGGUUAGAUUUUUG
apparent Kd [3]: 7.87 nM | apparent Kd [4]: 22.3 nM

GUCAGCUCGUGAGGAUAUACAACACUGCUUCGGCAGCGUAUUAAGAUCACAUGAGGAUCACCCAUGUAGAAGGCACGAGCUGAU
apparent Kd [3]: 11.7 nM | apparent Kd [4]: 206 nM

UGCGGAAGAGGAUAUACGUAGAACUAGGUUCAUGUAAAACUACAUGAGGAUCACCCAUGUAGAAGGCUUUCGCU
apparent Kd [3]: 15.9 nM | apparent Kd [4]: 20.4 nM

CCUAAGGACACAGGAUAUAGCGUGGUGGCUGGGCUCCAACGACAAGCGGCGCUAGAAGGGUGACCACAUGAGGAUCACCCAUGU
apparent Kd [1]: 754 nM | apparent Kd [2]: 218 nM

AUCAGCUCGUCAGGAUAUACGUCACUGCGCCAGCAGUGUGGUAAGAUCACAUGAGGAUCACCCAUGUAGAAGGGACGAGCUGAU
apparent Kd [3]: 15 nM | apparent Kd [4]: 242 nM

AGUGUCAUCGAGAAGGCCUCAACAUGAGGAUCACCCAUGUUGCAAAAUGGGAGGAUAUCGCGCGUUAAAAUACGUUUCGUAGCA
apparent Kd [1]: 42.4 nM | apparent Kd [2]: 16.7 nM

UGGUACUAGGGAGGAUAUGGGAAGAUACAUGAGGAUCACCCAUGUUUAAGAAUGCCGAGAGGCAACUAGAAGGCCCUAGUACCG
apparent Kd [1]: 475 nM | apparent Kd [2]: 21.9 nM

UCGGCGCGAGGAUAUGCGGUUUGUGCUUUGGGCCCUCGCGUACAUGAGGAUCACCCAUGUAGAAGGCGCGCCGC
apparent Kd [3]: 192 nM | apparent Kd [4]: 212 nM

UAAUUUAACAAGAAGGCUAACAUGAGGAUCACCCAUGUUGUACAUGGAUAUAGAGGAUAUUGCUAAUAAUUAUUUAUCAUAAUU
apparent Kd [3]: 24.2 nM | apparent Kd [4]: 19.2 nM

CCCUUUAGAGGAUAUACAUGAGGAUCACCCAUGUCUUGGGUCCGGCCUGAUCUGGUACGUAGAAGGCUGUUGGU
apparent Kd [3]: 187 nM | apparent Kd [4]: 158 nM

UAAAUAAGUGUGAGGAUAUGCUGGUCCUUGGAUCAGCAGAAGGCACAUGAGGAUCACCCAUGUAAUAUAUUUAU
apparent Kd [3]: 85.2 nM | apparent Kd [4]: 316 nM

CCUGCACAUGAGGAUCACCCAUGUCAGGAUAUCUCGCCGUGAAGAGCAACACGGUAUUAGAGAAGGGACACGGG
apparent Kd [3]: 25.1 nM | apparent Kd [4]: 23.3 nM

AUUAUUAUAUUAUACAUGAGGAUCACCCAUGUUAUAAGUCAUGAGGAUAUGGUAUUGUAGUUUUUCCAGAAGGCAUUUAACUUA
apparent Kd [1]: 10.3 nM | apparent Kd [2]: 6.04 nM

AAAUUUAACGAAGGAUAUGGUUACAUGAGGAUCACCCAUGUAAUGGCUGUGAUAUUGAUUAAGUUCCAGAAGGUCGUAUACAUA
apparent Kd [3]: 52.4 nM | apparent Kd [4]: 192 nM

UUCACUCGAGUCAGGAUAUUAGUCCGCGAUAGUGUUAAGAAGGGACAUGAGGAUCACCCAUGUCACACAUGGAG
apparent Kd [3]: 28.2 nM | apparent Kd [4]: 23.2 nM

UAGGGAGGAGGGAGGGAGACAUGAGGAUCACCCAUGUAAAGUCAGGAUAUUCUCAUAUUAUAUUAGGAGAAGGGAUACAUAUCU
apparent Kd [3]: 47.5 nM | apparent Kd [4]: 13.8 nM

AAAACAUGAGGAUCACCCAUGUUUAGAUCGGUCGAUAGAGGUGAGGAUAUACUAAGUUAAGGCUGGUAGAAGGCACUGGGUACA
apparent Kd [1]: 62.4 nM | apparent Kd [2]: 42 nM

ACGUAUCAUGUAGGAUAUGACCCAGGAACUUGGUCAGAAGGACAUGAGGAUCACCCAUGUAGAGUAUGUUAGGAUGACGUAUGC
apparent Kd [3]: 114 nM | apparent Kd [4]: 150 nM

GUGUACAGAGGAUAUAUAUGAGCAUGGAAACAUGCAACUUCACAUGAGGAUCACCCAUGUAGAAGGCUGUACAC
apparent Kd [3]: 14.2 nM | apparent Kd [4]: 14.3 nM

UUAUUUUUAUGAUUGAGGAUAGGGCAGGAUAUACAUGAGGAUCACCCAUGUAAAGCAAUAAGGAGGUAGAAGGGCCAACCUCAU
apparent Kd [3]: 24.3 nM | apparent Kd [4]: 20.1 nM

UGUUUUGAAGUAGGAUAUCAACACACAUGAGGAUCACCCAUGUUAGAUGUGGAUGUUGUAUGUUAUGAGAAGGACUUCGAUUCG
apparent Kd [3]: 25.6 nM | apparent Kd [4]: 95.4 nM

GCGGUACAUGAGGAUCACCCAUGUCAGGAUAUCCGCUGUUUGUCGUUUGGCGGGCGGUGGAGAAGGGACCUCGC
apparent Kd [3]: 90 nM | apparent Kd [4]: 93 nM

GUGGCUAGUGCAGGAUAUUGGCGCGUGUAGUGUCGAGAAGGGCACAUGAGGAUCACCCAUGUGAUCAAUCACUGCUAAGGUCGC
apparent Kd [3]: 6.98 nM | apparent Kd [4]: 7.69 nM

AAGUCUGGACGAGGAUAUCAGUUGUAUCUGGCGUCAACAUGAGGAUCACCCAUGUUGCUAUAGGGUGAGAAGGCGUUUGGGCAA
apparent Kd [1]: 92.6 nM | apparent Kd [2]: 22.8 nM

AGUAACAUACUCAACAUGAGGAUCACCCAUGUACUCUCAUGUAAGGAUAUACAAUCGUAUUGAUAGUAGAAGGUACCAAUUAAG
apparent Kd [1]: 845 nM | apparent Kd [2]: 685 nM

GUGGUCAGACAUGAGGAUCACCCAUGUGGAAUAAAUAAGGACUAGGAUAUGGAAUAUAGGAUAUACCAGAAGGAGUGGUUGGUG
apparent Kd [1]: 56.4 nM | apparent Kd [2]: 60 nM

CUUGCGCGCUCGCCACUUUUCCCACAUGAGGAUCACCCAUGUCAGGAUAUACGUACCGAAAUGGCGUAGAAGGGACACGGGUUA
apparent Kd [3]: 166 nM | apparent Kd [4]: 131 nM

CUUCAGUCAGGAUAUGUUAAUCUCGCCACUCCACGAGCCGGACAGAAGGGACAUGAGGAUCACCCAUGUUAGAC
apparent Kd [3]: 30 nM | apparent Kd [4]: 22.4 nM

GUUUCGGGAGGAUAUGCGUGGAUUGUUCUCGUAUGGUGUCUACAUGAGGAUCACCCAUGUAGAAGGUCUGGAGC
apparent Kd [3]: 18 nM | apparent Kd [4]: 38.6 nM

CGAAGAGGAAGUGAAAGGCGGGACAGAAGGGCACCGGGUCAGCGUCACAUGAGGAUCACCCAUGUGCAGGAUAUGUCGACCCAC
apparent Kd [3]: 6.54 nM | apparent Kd [4]: 30.4 nM

AAUGGGCACCAGAAGGACAUGAGGAUCACCCAUGUAGGAUAUGGGCGUUGAAGAUGUCUGAUCGAGUUGCUGGAAAGAUAUGGG
apparent Kd [1]: 311 nM | apparent Kd [2]: 73.4 nM

UGGUACUAGGGAGGAUAUGGGAAGAUACAUGAGGAUCACCCAUGUUUAAGAAUGCCGAGAGGCAACUAGAAGGCACUAGUACCU
apparent Kd [1]: 1100 nM | apparent Kd [2]: 156 nM

CGUUAAUAUCGAGGAUAUGUCUAGACACAUGAGGAUCACCCAUGUAUGUGUAUAGAAGGCGAUAUUAACAGCAUGUUACAUGCA
apparent Kd [1]: 43 nM | apparent Kd [2]: 15.6 nM

GGUGCGUAUGUGAGGAUAUGCUGGUCCUUGGAUCGGCAGAAGGCACAUGAGGAUCACCCAUGUGGUGUCGUACG
apparent Kd [3]: 59.6 nM | apparent Kd [4]: 228 nM

AAGCACGAAGAUUAUUAUGAAUAAACAUGAGGAUCACCCAUGUAGGAUAUCGACUCGAAUAGAGUCGAGAAGGACAUAACGUGC
apparent Kd [3]: 6.85 nM | apparent Kd [4]: 20.7 nM

GUAGAGUAAGGAUAUGGUGAAUAGGAUAGAAUGGUUAGAAACUAGAAGGUACAUGAGGAUCACCCAUGUAAUGU
apparent Kd [3]: 21.7 nM | apparent Kd [4]: 20.7 nM

UGAACUAUGUAGAAGGCCCACAUUAAUAUGUAGGGAGGAUAUACAUGAGGAUCACCCAUGUGAAGAGCAAGAGGAUUUAACAGA
apparent Kd [3]: 23.9 nM | apparent Kd [4]: 106 nM

CACCGUUACACAGGAUAUCUUACAUGAGGAUCACCCAUGUAAUAAAUGAGAAUUUCGAAUGUAUUAGAGAAGGGUGGAAUCGGC
apparent Kd [3]: 37.7 nM | apparent Kd [4]: 90.2 nM

GUAGCUAUCGGAGGAUAUUCAUACCGGAAACGGACAUGAGGAUCACCCAUGUGGAGAAAGCCUUGGGAGAAGGCCGAUAGCUAC
apparent Kd [1]: 176 nM | apparent Kd [2]: 17.6 nM
